Measurements published in ChEMBL document CHEMBL4007417, “Target Elucidation by Cocrystal Structures of NADH-Ubiquinone Oxidoreductase of Plasmodium falciparum (PfNDH2) with Small Molecule To Eliminate Drug-Resistant Malaria” (J Med Chem, 2017).
The source made the active and inactive calls. The calls are words filed in the database; no cut-off is given here.

Columns and labels:
Plasmodium yoelii [1] = test: Antimalarial activity against Plasmodium yoelii YM infected in BALB/c mouse assessed as parasite growth inhibition at 90 mg/kg, sc administered BID for 4 days starting at 96 hrs post infection, 8 hrs apart by Giemsa-staining based microscopic analysis; assay type: functional; conditions: read-out: GI
In short: (§1)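 P. yoelii-infected mice, n=3 per group. Subcutaneous injection twice daily, 8 h apart, for 4 days starting at 96 h post infection. Growth inhibition read from blood smears at 24 h post treatment. Cure time taken as the minimum period to cure all mice in the group. DMSO controls included.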

Plasmodium falciparum [2] = test: Antimalarial activity against mid/late trophozoite stage of Plasmodium falciparum 3D7 assessed as reduction in parasitemia at 10 times EC50 administered at synchronized early ring stages and then removed from culture at 2 hrs intervals after 34 hrs paraiste invasion stage and measured till 40 hrs post invasion by SYBR green-based fluorometric analysis; assay type: functional; set-up: scale not given: the % may be the effect or the level left
In short: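 Synchronized early-ring P. falciparum 3D7 treated with about 10×EC50 compound. Compound removed at 2 h intervals starting at t=34 h (trophozoite), then parasites returned to compound-free medium. Maturation through a single ~48 h asexual cycle followed.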

Plasmodium yoelii [3] = test: Antimalarial activity against Plasmodium yoelii YM infected in BALB/c mouse assessed as parasite growth inhibition at 30 mg/kg, sc administered QD for 4 days starting at 96 hrs post infection by Giemsa-staining based microscopic analysis; assay type: functional; conditions: read-out: GI
In short: (§2)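 P. yoelii-infected mice, n=3 per group. Subcutaneous injection once daily for 4 days starting at 96 h post infection. Parasitemia followed on blood-smear microscopy, with inhibition measured at 24 h post treatment. Cure time taken as the minimum period to cure all mice; survival recorded at 40 days. DMSO controls included.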

Plasmodium yoelii [4] = test: Antimalarial activity against Plasmodium yoelii YM infected in BALB/c mouse assessed as parasite growth inhibition at 5 mg/kg, sc administered QD for 4 days starting at 2 hrs post infection by Giemsa-staining based microscopic analysis; assay type: functional; conditions: read-out: GI
In short: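 P. yoelii-infected mice, n=3 per group. Subcutaneous injection once daily for 4 days starting at 2 h post infection. Growth inhibition determined at 24 h post treatment by blood-smear microscopy. Cure time taken as the minimum period to cure all mice in the group.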

Plasmodium yoelii [5] = test: Antimalarial activity against Plasmodium yoelii YM infected in BALB/c mouse assessed as parasite growth inhibition at 10 mg/kg, sc administered BID for 4 days starting at 96 hrs post infection, 8 hrs apart by Giemsa-staining based microscopic analysis; assay type: functional; conditions: read-out: GI; in short: as §1
Plasmodium falciparum [6] = test: Antimalarial activity against multi drug-resistant asexual blood stage Plasmodium falciparum D10 after 72 hrs by SYBR green-based fluorometric analysis; assay type: functional; conditions: D10, 72 h
In short: (§3)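 Mid-ring-stage cultures (~6-10 h post-invasion) at 1% parasitemia and 2% hematocrit, in triplicate. Twofold serial dilutions from a top concentration of 100 nM. Incubated 72 h at 37 °C under 5% CO2/5% O2/90% N2. Lysis buffer containing 5×SYBR Green I added, 20 min in the dark, fluorescence read at ex 485/em 538 nm. EC50 derived.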

Plasmodium falciparum [7] = test: (§4) Antimalarial activity against dihydroartemisinin-resistant asexual blood stage Plasmodium falciparum 803 assessed as reduction in parasite recrudescence at 10 times EC50 for 72 hrs measured after 28 days post invasion by Giemsa staining-based light microscopic analysis; assay type: functional
In short: (§5)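 Parasite cultures exposed for 72 h to 10× EC50 of inhibitor. Drug then removed and cultures maintained for 28 days post treatment. Recrudescence monitored by microscopy.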

Plasmodium yoelii [8] = test: Antimalarial activity against Plasmodium yoelii YM infected in BALB/c mouse assessed reduction in parasitemia at 30 mg/kg/day, sc for 4 days by Giemsa-staining based microscopic analysis; assay type: functional, organism-based; in short: as §2
Plasmodium yoelii [9] = test: Antimalarial activity against Plasmodium yoelii YM infected in BALB/c mouse assessed as parasite growth inhibition at 30 mg/kg, sc administered BID for 4 days starting at 96 hrs post infection, 8 hrs apart by Giemsa-staining based microscopic analysis; assay type: functional; conditions: read-out: GI; in short: as §1
Plasmodium falciparum [10] = test: Antimalarial activity against chloroquine/quinine/sulfadoxine-pyrimethamine/amodiaquine-resistant asexual blood stage Plasmodium falciparum PC26 after 72 hrs by SYBR green-based fluorometric analysis; assay type: functional; conditions: PC26, 72 h; in short: as §3
Plasmodium yoelii [11] = test: Antimalarial activity against Plasmodium yoelii YM infected in BALB/c mouse assessed as mouse survival at 10 mg/kg, sc administered BID for 4 days starting at 96 hrs post infection, 8 hrs apart by Giemsa-staining based microscopic analysis; assay type: functional
In short: (§6)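 Mice inoculated with 1×106 P. yoelii parasites. Subcutaneous dosing for 4 days starting 96 h post infection, given once daily or twice daily 8 h apart. Parasitemia followed on Giemsa-stained blood smears. Survival recorded at 40 days post infection; groups of n=3. DMSO-only mice served as untreated controls.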

Plasmodium falciparum [12] = test: Antimalarial activity against […] asexual blood stage Plasmodium falciparum 3D7 assessed as reduction in parasite recrudescence at 10 times EC50 for 72 hrs measured after 28 days post invasion by Giemsa staining-based light microscopic analysis; assay type: functional; in short: as §5
Plasmodium falciparum [13] = test: Antimalarial activity against Plasmodium falciparum 3D7 assessed as alteration of parasite morphology at 10 times EC50 dosed at ring stage […] by Giemsa staining-based light microscopic analysis; assay type: functional, organism-based
Plasmodium falciparum [14] = test: Antimalarial activity against dihydroartemisinin-resistant asexual blood stage Plasmodium falciparum 803 after 72 hrs by SYBR green-based fluorometric analysis; assay type: functional; conditions: Plasmodium falciparum, 803, 72 h; in short: as §3
Plasmodium falciparum [15] = test: Antimalarial activity against […] asexual blood stage Plasmodium falciparum 3D7 after 72 hrs by SYBR green-based fluorometric analysis; assay type: functional; conditions: 3D7, 72 h; in short: as §3
Plasmodium yoelii [16] = test: Antimalarial activity against Plasmodium yoelii YM infected in BALB/c mouse assessed as time duration for parasite cure at 30 mg/kg, sc administered QD for 4 days starting at 96 hrs post infection by Giemsa-staining based microscopic analysis; assay type: functional; in short: as §2
Plasmodium yoelii [17] = test: Antimalarial activity against Plasmodium yoelii YM infected in BALB/c mouse assessed as mouse survival at 30 mg/kg, sc administered QD for 4 days starting at 96 hrs post infection by Giemsa-staining based microscopic analysis; assay type: functional; in short: as §6
Plasmodium yoelii [18] = test: Antimalarial activity against Plasmodium yoelii YM infected in BALB/c mouse assessed as mouse survival at 30 mg/kg, sc administered BID for 4 days starting at 96 hrs post infection, 8 hrs apart by Giemsa-staining based microscopic analysis; assay type: functional; in short: as §6
Plasmodium falciparum [19] = test: Antimalarial activity against sulfadoxine-pyrimethamine/mefloquine resistant asexual blood stage Plasmodium falciparum CP286 after 72 hrs by SYBR green-based fluorometric analysis; assay type: functional; conditions: CP286, 72 h; in short: as §3
Plasmodium yoelii [20] = test: Antimalarial activity against Plasmodium yoelii YM infected in BALB/c mouse assessed as time duration for parasite cure at 30 mg/kg, sc administered BID for 4 days starting at 96 hrs post infection, 8 hrs apart by Giemsa-staining based microscopic analysis; assay type: functional; in short: as §1
Plasmodium falciparum [21] = test: Antimalarial activity against chloroquine/quinine/sulfadoxine-pyrimethamine/amodiaquine-resistant asexual blood stage Plasmodium falciparum Dd2 after 72 hrs by SYBR green-based fluorometric analysis; assay type: functional; conditions: Dd2, 72 h; in short: as §3
Plasmodium falciparum [22] = test: Antimalarial activity against chloroquine/quinine-resistant asexual blood stage Plasmodium falciparum S35 after 72 hrs by SYBR green-based fluorometric analysis; assay type: functional; conditions: S35, 72 h; in short: as §3
Plasmodium falciparum [23] = test: Antimalarial activity against quinine-resistant asexual blood stage Plasmodium falciparum C2A after 72 hrs by SYBR green-based fluorometric analysis; assay type: functional; in short: as §3
Plasmodium falciparum [24] = test: Antimalarial activity against multi drug-resistant asexual blood stage Plasmodium falciparum Fab9 after 72 hrs by SYBR green-based fluorometric analysis; assay type: functional; conditions: Fab9, 72 h; in short: as §3
Plasmodium yoelii [25] = test: Antimalarial activity against Plasmodium yoelii YM infected in BALB/c mouse assessed as time duration for parasite cure at 90 mg/kg, sc administered BID for 4 days starting at 96 hrs post infection, 8 hrs apart by Giemsa-staining based microscopic analysis; assay type: functional; in short: as §1
Plasmodium falciparum [26] = test: Antimalarial activity against chloroquine-resistant asexual blood stage Plasmodium falciparum GB4 after 72 hrs by SYBR green-based fluorometric analysis; assay type: functional; conditions: GB4, 72 h; in short: as §3
Plasmodium falciparum [27] = test: as §4, with “chloroquine/quinine/sulfadoxine-pyrimethamine/amodiaquine-resistant” for “dihydroartemisinin-resistant”, “Dd2” for “803”; assay type: functional; in short: as §5
Plasmodium yoelii [28] = test: Antimalarial activity against Plasmodium yoelii YM infected in BALB/c mouse assessed as parasite cure level at 10 mg/kg, ip administered on days 1 post infection by Giemsa-stained microscopic analysis; assay type: functional, organism-based
In short: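 Mice (groups of three) inoculated with 1×10^6 P. yoelii parasites. Single intraperitoneal dose of 10, 30 or 90 mg/kg given 24 h after inoculation. DMSO-only untreated group included. Outcome followed by blood-smear microscopy for cure, with survival scored at 40 days post infection.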

Plasmodium yoelii [29] = test: Antimalarial activity against Plasmodium yoelii YM infected in BALB/c mouse assessed as mouse survival at 5 mg/kg, sc administered QD for 4 days starting at 2 hrs post infection by Giemsa-staining based microscopic analysis; assay type: functional
In short: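 Mice inoculated with 1×106 P. yoelii parasites, then dosed subcutaneously once daily for 4 days starting 2 h post infection. Parasitemia followed by microscopy of blood smears. Survival scored at 40 days post infection in groups of n=3 mice. DMSO-only controls.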

Plasmodium yoelii [30] = test: Antimalarial activity against Plasmodium yoelii YM infected in BALB/c mouse assessed as mouse survival at 90 mg/kg, sc administered BID for 4 days starting at 96 hrs post infection, 8 hrs apart by Giemsa-staining based microscopic analysis; assay type: functional; in short: as §6
HeLa = test: Cytotoxicity against human HeLa cells assessed as reduction in cell viability up to 2 uM after 48 hrs by MTT assay; assay type: cell-based
In short: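 HeLa cell viability measured by MTT assay with compound at concentrations up to 2 µM.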

## Cc1c(-c2ccc(Cc3ccc(SC(F)(F)F)cc3)cc2)[nH]c2cccc(F)c2c1=O
Plasmodium yoelii [1]
  inhibition in vivo at 90 mg/kg: 100%
Plasmodium falciparum [2]
  Activity: >=50%
Plasmodium yoelii [3]
  inhibition in vivo at 30 mg/kg: 77.4%
Plasmodium yoelii [4]
  inhibition in vivo at 5 mg/kg: 0%
Plasmodium yoelii [5]
  inhibition in vivo at 10 mg/kg: 0%
Plasmodium falciparum [6]
  EC50: 7.7 nM
Plasmodium falciparum [7]
  Activity: Active
Plasmodium yoelii [8]
  Activity: Active
Plasmodium yoelii [9]
  inhibition in vivo at 30 mg/kg: 99.8%
Plasmodium falciparum [10]
  EC50: 4.42 nM
Plasmodium yoelii [11]
  survival at 10 mg/kg: 0%
Plasmodium falciparum [12]
  Activity: Active
Plasmodium falciparum [13]
  Activity: Active
Plasmodium falciparum [14]
  EC50: 4.66 nM
Plasmodium falciparum [15]
  EC50: 5.69 nM
Plasmodium yoelii [16]
  Time: 18 days
Plasmodium yoelii [17]
  survival at 30 mg/kg: 66.7%
Plasmodium yoelii [18]
  survival at 30 mg/kg: 100%
Plasmodium falciparum [19]
  EC50: 6.24 nM
Plasmodium yoelii [20]
  Time: 15 days
Plasmodium falciparum [21]
  EC50: 2.1 nM
Plasmodium falciparum [22]
  EC50: 4.82 nM
Plasmodium falciparum [23]
  EC50: 5.26 nM
Plasmodium falciparum [24]
  EC50: 5.46 nM
Plasmodium yoelii [25]
  Time: 14 days
Plasmodium falciparum [26]
  EC50: 3.17 nM
Plasmodium falciparum [27]
  Activity: Active
Plasmodium yoelii [28]
  Activity: inactive
Plasmodium yoelii [29]
  survival at 5 mg/kg: 0%
Plasmodium yoelii [30]
  survival at 90 mg/kg: 100%
HeLa
  Activity: Non-Toxic
